ChEMBL document CHEMBL3992496, “Oligonucleotide transition state analogues of saporin L3” (Eur J Med Chem, 2017)

Tests used:
[1] = Competitive inhibition of Saponaria officinalis saporin L3 expressed in yeast using RNA A10 as substrate preincubated for 10 mins followed substrate addition by luciferase assay
[2] = Competitive inhibition of Saponaria officinalis saporin L1 using RNA A10 as substrate preincubated for 10 mins followed substrate addition by continuous luciferase assay
[3] = Competitive inhibition of Saponaria officinalis saporin L3 expressed in yeast using yeast tRNA as substrate
[4] = Inhibition of yeast expressing Saponaria officinalis saporin L3 A14C mutant-mediated suppression of luciferase mRNA translation in rabbit reticulocyte extract preincubated with protein for 10 mins followed by addition of rabbit reticulocyte translation system for 90 mins by luciferase assay
Summary of the method: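 Rabbit reticulocyte lysate translation of luciferase-encoding mRNA. 10 nM SAP A14C preincubated 10 min with increasing inhibitor in pH 7.4 buffer, then added to translation mix, 30 °C, 90 min. Luciferase luminescence read. Control contained top inhibitor concentration without enzyme. Percent translation vs log inhibitor fit to dose-response curve for EC50.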

[5] = Competitive inhibition of Saponaria officinalis saporin L3 A14C mutant expressed in yeast using yeast tRNA as substrate
Summary of the method: (§1)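 Saporin L3 A14C, secreted from yeast and purified. Substrate held fixed: isolated rabbit 80S ribosomes (100 nM) or yeast tRNA (1.0 mg/mL). Inhibitor preincubated with enzyme 10 min for slow-onset binding before substrate, then adenine release read by coupled luciferase method. Ki* taken from competitive inhibition fit.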

[6] = Competitive inhibition of Saponaria officinalis saporin L3 A14C mutant expressed in yeast using rabbit rRNA as substrate; summary of the method: as §1
[7] = Competitive inhibition of Saponaria officinalis saporin L3 expressed in yeast using rabbit rRNA as substrate
Summary of the method: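 Saporin L3 secreted from yeast cultures and purified to near-homogeneity. Substrate was isolated rabbit 80S ribosomes purified in-house, fixed at 100 nM, with concentration from A260. Inhibitor at varying concentrations was preincubated with enzyme for 10 min. K_i* was taken as slow-onset competitive inhibition.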

`CO[C@@H]1[C@H](OP(=O)(O)OCCCO)[C@@H](COP(=O)(O)O[C@H]2CN(CCc3c[nH]c4c(N)ncnc34)C[C@@H]2COP(=O)(O)OCCCO)O[C@H]1n1cnc2c(=O)[nH]c(N)nc21` showed a Ki [1] of 12.4 nM.

Work on `CO[C@@H]1[C@H](O)[C@@H](COP(=O)(O)O[C@H]2CN(Cc3c[nH]c4c(N)ncnc34)C[C@@H]2COP(=O)(O)OC2[C@@H](OC)[C@H](n3cnc4c(=O)[nH]c(N)nc43)O[C@@H]2CO)O[C@H]1n1cnc2c(=O)[nH]c(N)nc21` (stereo partly drawn) yielded a Ki [1] of 33 nM.

`CO[C@@H]1[C@H](OP(=O)(O)OC[C@H]2O[C@@H](n3cnc4c(=O)[nH]c(N)nc43)[C@H](OC)[C@@H]2OP(=O)(O)OC[C@H]2CN(Cc3c[nH]c4c(N)ncnc34)C[C@@H]2OP(=O)(O)OCCCO)[C@@H](CO)O[C@H]1n1cnc2c(=O)[nH]c(N)nc21` showed a Ki [1] of 212 nM.

With `CO[C@@H]1[C@H](OP(=O)(O)OC[C@H]2CN(Cc3c[nH]c4c(N)ncnc34)C[C@@H]2OP(=O)(O)OC[C@H]2O[C@@H](n3cnc4c(=O)[nH]c(N)nc43)[C@H](OC)[C@@H]2OP(=O)(O)OCCCO)[C@@H](COP(=O)(O)OCCCO)O[C@H]1n1cnc2c(=O)[nH]c(N)nc21` the Ki [1] was 7.4 nM.

`CO[C@@H]1[C@H](OP(=O)(O)OCCCO)[C@@H](COP(=O)(O)OCC(CNCc2c[nH]c3c(N)ncnc23)COP(=O)(O)OCCCO)O[C@H]1n1cnc2c(=O)[nH]c(N)nc21` (mixture of isomers) showed a Ki [1] of 26.8 nM.

`CO[C@@H]1[C@H](OP(=O)(O)OC[C@H]2CN(Cc3c[nH]c4c(N)ncnc34)C[C@@H]2OP(=O)(O)OC[C@H]2O[C@@H](n3cnc4c(=O)[nH]c(N)nc43)[C@H](OC)[C@@H]2OP(=O)(O)OCCCO)[C@@H](CO)O[C@H]1n1cnc2c(=O)[nH]c(N)nc21` gave a Ki [1] of 10.5 nM.

With `CO[C@@H]1[C@H](OP(=O)(O)OCCCO)[C@@H](COP(=O)(O)O[C@H]2CN(Cc3c[nH]c4c(N)ncnc34)C[C@@H]2CO)O[C@H]1n1cnc2c(=O)[nH]c(N)nc21` the Ki [1] was 10700 nM.

`CO[C@@H]1[C@H](O)[C@@H](COP(=O)(O)O[C@H]2CN(Cc3c[nH]c4c(N)ncnc34)C[C@@H]2COP(=O)(O)OCCCO)O[C@H]1n1cnc2c(=O)[nH]c(N)nc21` gave a Ki [1] of 19.3 nM.

`CO[C@@H]1[C@H](OP(=O)(O)OCCCO)[C@@H](COP(=O)(O)OCC(COP(=O)(O)OCCCO)NCc2c[nH]c3c(N)ncnc23)O[C@H]1n1cnc2c(=O)[nH]c(N)nc21` (stereo partly drawn) gave a Ki [2] of 43.2 nM.

`CO[C@@H]1[C@H](OP(=O)(O)OCCCO)[C@@H](COP(=O)(O)O[C@H]2CN(Cc3c[nH]c4c(N)ncnc34)C[C@@H]2COP(=O)(O)OCCCO)O[C@H]1n1cnc2c(=O)[nH]c(N)nc21` showed a Ki [3] of 9.9 nM, an IC50 [4] of 13 nM and a Ki [1] of 3.3 nM. It also gave a Ki [5] of 8.4 nM, a Ki [6] of 5.4 nM and a Ki [7] of 6.7 nM.

`CO[C@@H]1[C@H](O)[C@@H](COP(=O)(O)O[C@H]2CN(Cc3c[nH]c4c(N)ncnc34)C[C@@H]2CO)O[C@H]1n1cnc2c(=O)[nH]c(N)nc21` gave a Ki [1] of 21300 nM.

For `CO[C@@H]1[C@H](OP(=O)(O)OC[C@H]2CN(Cc3c[nH]c4c(N)ncnc34)C[C@@H]2OP(=O)(O)OCCCO)[C@@H](COP(=O)(O)OCCCO)O[C@H]1n1cnc2c(=O)[nH]c(N)nc21`, the Ki [1] was 188 nM.

With `CO[C@@H]1[C@H](O)[C@@H](COP(=O)(O)O[C@H]2[C@@H](OC)[C@H](n3cnc4c(=O)[nH]c(N)nc43)O[C@@H]2COP(=O)(O)O[C@H]2CN(Cc3c[nH]c4c(N)ncnc34)C[C@@H]2COP(=O)(O)OC2[C@@H](OC)[C@H](n3cnc4c(=O)[nH]c(N)nc43)O[C@@H]2CO)O[C@H]1n1cnc2c(N)ncnc21` (stereo partly drawn) the Ki [1] was 6.1 nM.
